In general, solubility refers to the concentration that dissolves in the medium under given conditions. Broadly, the Cmax is the peak of the concentration-time curve. One may read the IC50 as the concentration at which inhibition is half-maximal.

Molecules are shown by their SMILES. Active and inactive are the calls of the source. The calls are words filed in the database; no cut-off is given here.

The nature of data set [1]: Solubility of the compound in FeSSIF. It counts as physicochemical.
Data set [2] deals with Liver. The data set is described as follows: Proinflammatory activity in C57BL/6J mouse liver assessed as TNFalpha levels at 30 mg/kg, po by multiplex assay (reference value: 15 pg/g). It is filed as functional.
The test system of data set [3] is Cynomolgus monkey. The data set is described as follows: Activation of monocytes in cynomolgus monkey plasma assessed as upregulation of IL1Ra levels at 3 mg/kg, po after 24 hrs by Luminex assay (reference value: 320 pg/ml). It is filed as functional, Macaca fascicularis.
Data set [4] concerns Plasma. As to the kind of experiment: Proinflammatory activity in C57BL/6J mouse plasma assessed as IL-6 levels at 0.3 mg/kg, po by multiplex assay (reference value: 505 pg/ml). It counts as functional.
Data set [5] deals with Cynomolgus monkey. The data set is described as follows: Activation of monocytes in cynomolgus monkey plasma assessed as upregulation of MCP1 levels at 1 mg/kg, po after 24 hrs by Luminex assay (reference value: 385 pg/ml). It counts as functional, Macaca fascicularis.
Data set [6] relates to Plasma. As to the kind of experiment: Upregulation of IP-10 mRNA expression levels in C57BL/6J mouse plasma at 10 mg/kg, po by RT-qPCR analysis (reference value: 1). It is filed as functional. For orientation: Quantitative PCR measures a nucleic acid by following its amplification.
A short description of data set [7]: Cmax in C57BL/6J mouse liver at 10 mg/kg, po by LC-MS analysis. It counts as ADME, organism-based. Also on record: dose 10 mg/kg, route oral. In a few lines:
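Healthy C57BL/6 mice, groups of 15, given a single oral dose (0.3, 1, 3, 10 or 30 mg/kg) in 20% HP-β-CD. Blood drawn at 0.5 h. Three mice per group sacrificed at 0.5, 1, 2, 4 or 7 h, and compound in plasma and liver measured by LC−MS. Values rounded to whole numbers.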

Data set [8] relates to Cynomolgus monkey. As to the kind of experiment: Activation of monocytes in cynomolgus monkey plasma assessed as upregulation of MCP1 levels at 3 mg/kg, po after 24 hrs by Luminex assay (reference value: 385 pg/ml). It counts as functional, Macaca fascicularis.
The test system of data set [9] is Plasma. The data set is described as follows: Proinflammatory activity in C57BL/6J mouse plasma assessed as IL-1beta levels at 30 mg/kg, po by multiplex assay (reference value: 60 pg/ml). It is filed as functional.
Data set [10] relates to Cynomolgus monkey. The data set is described as follows: Effect on cytokine profile in cynomolgus monkey plasma assessed as IL-12P70 levels at 9 mg/kg, po after 24 hrs by Luminex assay (reference value: 2.17 pg/ml). It is filed as functional, Macaca fascicularis. In a few lines: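 Healthy cynomolgus monkeys given single oral doses of 1, 3, 9 and 30 mg/kg, with a 2-week wash-out planned between doses. Systemic cytokine levels in plasma were sampled at 0.5, 1, 2, 4, 9 and 24 h postdose.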

Data set [11] is described as follows: Plasma concentration in C57BL/6J mouse at 30 mg/kg, po by LC-MS analysis. It counts as ADME, organism-based. Conditions: in vivo.
For another data set, the target named is Cytochrome P450 2D6 (Homo sapiens, UniProt P10635). The data set is described as follows: Inhibition of CYP2D6 (unknown origin). It is filed as ADME.
Sequence of Cytochrome P450 2D6 (P10635 whole entry): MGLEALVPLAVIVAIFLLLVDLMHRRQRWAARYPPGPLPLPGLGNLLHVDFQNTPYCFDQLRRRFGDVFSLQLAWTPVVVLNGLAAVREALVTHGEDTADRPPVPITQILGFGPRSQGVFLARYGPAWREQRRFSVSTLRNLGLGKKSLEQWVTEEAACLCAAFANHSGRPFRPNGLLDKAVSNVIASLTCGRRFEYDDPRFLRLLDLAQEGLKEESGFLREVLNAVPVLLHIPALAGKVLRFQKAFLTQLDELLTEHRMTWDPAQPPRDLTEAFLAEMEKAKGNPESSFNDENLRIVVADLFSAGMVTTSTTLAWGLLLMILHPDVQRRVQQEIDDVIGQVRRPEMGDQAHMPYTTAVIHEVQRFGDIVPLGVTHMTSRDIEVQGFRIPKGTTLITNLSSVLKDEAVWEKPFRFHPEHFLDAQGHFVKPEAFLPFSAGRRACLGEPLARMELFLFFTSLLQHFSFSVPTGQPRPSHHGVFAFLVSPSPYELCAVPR
The subject of data set [12] is Liver. The data set is described as follows: Anti-inflammatory activity in C57BL/6J mouse liver assessed as IL-10 levels at 0.3 mg/kg, po by multiplex assay (reference value: 2 pg/g). It counts as functional. In a few lines: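 Mice (C57BL/6) got a single oral dose of 0.3–30 mg/kg in 20% HP-β-CD, in groups of 15. Three per group were sacrificed at 0.5, 1, 2, 4 or 7 h, and liver cytokines were measured by multiplex. Values were rounded to the nearest multiple of 5.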

The target in data set [13] is TLR7 and TLR8 (Homo sapiens) (UniProt Q9NYK1+Q9NR97). The data set is described as follows: Agonist activity at TLR7/8 in human PBMCs co-cultured with primary human hepatocytes infected with HBV genotype C for 12 days assessed as increase in IL-12p40 levels up to 5 uM measured after 42 days.
Sequence of TLR7 and TLR8 (Homo sapiens) (Q9NR97 whole entry, looked up): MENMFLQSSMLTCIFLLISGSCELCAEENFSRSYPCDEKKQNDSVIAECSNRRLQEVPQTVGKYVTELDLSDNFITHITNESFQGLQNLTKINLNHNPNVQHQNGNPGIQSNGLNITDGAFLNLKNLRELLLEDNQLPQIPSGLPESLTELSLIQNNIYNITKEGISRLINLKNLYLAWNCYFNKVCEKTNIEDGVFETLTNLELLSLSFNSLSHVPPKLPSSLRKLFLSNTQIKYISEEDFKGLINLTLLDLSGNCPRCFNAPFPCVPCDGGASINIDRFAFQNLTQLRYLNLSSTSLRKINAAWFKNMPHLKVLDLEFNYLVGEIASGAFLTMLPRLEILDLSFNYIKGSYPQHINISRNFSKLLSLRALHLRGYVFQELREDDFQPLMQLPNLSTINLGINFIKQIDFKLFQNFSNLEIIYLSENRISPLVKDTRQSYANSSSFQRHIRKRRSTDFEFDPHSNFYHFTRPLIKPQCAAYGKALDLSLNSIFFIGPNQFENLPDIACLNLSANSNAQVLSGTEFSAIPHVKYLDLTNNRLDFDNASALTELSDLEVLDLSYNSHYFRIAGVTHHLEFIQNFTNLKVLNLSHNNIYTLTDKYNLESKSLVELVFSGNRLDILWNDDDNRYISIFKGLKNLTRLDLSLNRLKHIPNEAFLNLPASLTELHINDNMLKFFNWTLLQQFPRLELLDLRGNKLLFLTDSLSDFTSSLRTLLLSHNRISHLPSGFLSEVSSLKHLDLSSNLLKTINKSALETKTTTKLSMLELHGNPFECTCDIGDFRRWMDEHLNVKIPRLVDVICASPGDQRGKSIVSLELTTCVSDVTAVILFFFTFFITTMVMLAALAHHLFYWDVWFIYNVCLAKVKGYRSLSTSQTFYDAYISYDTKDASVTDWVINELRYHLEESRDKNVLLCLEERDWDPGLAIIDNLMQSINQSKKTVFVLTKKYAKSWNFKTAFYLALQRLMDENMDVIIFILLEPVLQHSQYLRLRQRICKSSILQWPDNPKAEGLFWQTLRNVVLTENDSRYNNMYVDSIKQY
Sequence of TLR7 and TLR8 (Homo sapiens) (Q9NYK1 whole entry, looked up): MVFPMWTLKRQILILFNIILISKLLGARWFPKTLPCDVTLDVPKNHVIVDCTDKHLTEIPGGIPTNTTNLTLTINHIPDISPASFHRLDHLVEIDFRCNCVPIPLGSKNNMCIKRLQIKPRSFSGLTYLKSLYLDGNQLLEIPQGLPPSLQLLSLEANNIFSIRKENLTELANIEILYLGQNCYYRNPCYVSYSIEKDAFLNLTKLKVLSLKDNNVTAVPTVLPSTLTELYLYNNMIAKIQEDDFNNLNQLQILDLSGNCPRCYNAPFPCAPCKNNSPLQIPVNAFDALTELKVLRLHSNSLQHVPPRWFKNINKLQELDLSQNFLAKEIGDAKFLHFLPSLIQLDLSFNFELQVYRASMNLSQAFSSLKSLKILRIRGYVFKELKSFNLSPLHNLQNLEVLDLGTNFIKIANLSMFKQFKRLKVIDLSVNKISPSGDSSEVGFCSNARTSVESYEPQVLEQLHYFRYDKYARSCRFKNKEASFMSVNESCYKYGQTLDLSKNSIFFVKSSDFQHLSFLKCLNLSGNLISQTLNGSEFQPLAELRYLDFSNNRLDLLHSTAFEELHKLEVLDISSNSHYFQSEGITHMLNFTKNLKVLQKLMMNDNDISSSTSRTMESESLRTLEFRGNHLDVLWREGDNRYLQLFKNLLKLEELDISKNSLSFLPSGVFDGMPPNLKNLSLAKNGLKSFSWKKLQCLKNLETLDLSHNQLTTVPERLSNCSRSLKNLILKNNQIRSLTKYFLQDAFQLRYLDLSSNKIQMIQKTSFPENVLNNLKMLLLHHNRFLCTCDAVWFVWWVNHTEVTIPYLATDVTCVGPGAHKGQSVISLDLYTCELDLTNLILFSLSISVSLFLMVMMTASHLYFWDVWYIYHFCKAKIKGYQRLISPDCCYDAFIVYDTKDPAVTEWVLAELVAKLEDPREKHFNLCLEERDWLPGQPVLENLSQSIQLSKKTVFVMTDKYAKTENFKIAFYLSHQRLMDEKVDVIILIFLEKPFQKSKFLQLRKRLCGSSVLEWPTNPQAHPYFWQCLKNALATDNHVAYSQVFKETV
Data set [14] relates to Plasma. The data set is described as follows: Induction of IFNalpha levels in C57BL/6J mouse plasma at 1 mg/kg, po by ELISA. It is filed as functional.
Data set [15] deals with Toll-like receptor 7/8 (Homo sapiens). The data set is described as follows: Agonist activity at TLR7/8 in human PBMCs assessed as decrease in intracellular HBV RNA levels in human hepatocytes infected with HBV genotype C for 12 days followed by exposure to conditioned supernatant from up to 5 uM compound treated PBMCs measured after 42 days.
Data set [16] deals with Plasma. The data set is described as follows: Upregulation of IP-10 mRNA expression levels in C57BL/6J mouse plasma at 0.3 mg/kg, po by RT-qPCR analysis (reference value: 1). It counts as functional.

Take `CCC[C@@H](CCO)Nc1nc(N)nc2c(F)cccc12`: the solubility in data set [1] is greater than 4000 µg/mL. Moreover, the Activity in the data set with Liver [2] was 13600 pg/g; with Cynomolgus monkey [3], 2020 pg/mL; in the data set on Plasma [4], 480 pg/mL; in the data set on Cynomolgus monkey [5] it was 2820 pg/mL; in the data set on Cynomolgus monkey [8], 7720 pg/mL; with Plasma [9], 70 pg/mL. For the same compound, the results for the Activity in the data set on Cynomolgus monkey [10], in the data set with Liver [12] and in the data set on Plasma [14] were 3.8 pg/mL, 730 pg/g and 180 pg/mL, respectively. For the same compound, the “fold change (FC)” value is 2875 in the data set on Plasma [6] and 15 in the data set on Plasma [16]. In [7], the concentration peaked (Cmax) at 1420 ng/g. In data set [11], this compound had a Cp of 35.7 ng/mL. This compound also came in with an IC50 at Cytochrome P450 2D6 of 5.7 µM. For the same compound, the outcome in data set [13] and in [15] was Active.

The values above are taken from ChEMBL document CHEMBL4130635, “2,4-Diaminoquinazolines as Dual Toll-like Receptor (TLR) 7/8 Modulators for the Treatment of Hepatitis B Virus” (J Med Chem, 2018).
